Experimental data taken from ChEMBL document CHEMBL4196069 (Eur J Med Chem, 2018).
Active and inactive are the calls of the source. The rule behind the calls is not given here.

Tests used:
PC-3 = assay: Antiproliferative activity against human PC3 cells after 72 hrs by MTT assay; assay type: functional, cell-based; settings: PC-3, 72 h
Method in brief: (§1)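 Cells pre-incubated 24 h at 37 °C in humidified 5% CO2, then exposed to compounds for 72 h. MTT (5 mg/mL) was added for 4 h, formazan was dissolved in DMSO, and OD was read at 570 nm. Vehicle control was 0.1% DMSO. IC50 was calculated from inhibition ratios as the mean ± SD of three independent experiments.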

Bel-7402 [1] = assay: Antiproliferative activity against human Bel7402 cells after 72 hrs by MTT assay; assay type: functional, cell-based; settings: Bel-7402, 72 h; method in brief: as §1
L02 = assay: Antiproliferative activity against human LO2 cells after 72 hrs by MTT assay; assay type: cell-based; settings: L02, 72 h; method in brief: as §1
Bel-7402 [2] = assay: Cell cycle arrest in human Bel7402 cells assessed as accumulation at G1 phase at 0.125 uM after 72 hrs by propidium iodide staining-based flow cytometric method (reference value: 39.28%); assay type: functional
Bel-7402 [3] = assay: Cell cycle arrest in human Bel7402 cells assessed as accumulation at G2/M phase at 0.125 uM after 72 hrs by propidium iodide staining-based flow cytometric method (reference value: 23.71%); assay type: functional
Bel-7402 [4] = assay: Cell cycle arrest in human Bel7402 cells assessed as accumulation at S phase at 0.125 uM after 72 hrs by propidium iodide staining-based flow cytometric method (reference value: 37.02%); assay type: functional
Bel-7402 [5] = assay: Cell cycle arrest in human Bel7402 cells assessed as accumulation at G1 phase at 0.25 uM after 72 hrs by propidium iodide staining-based flow cytometric method (reference value: 39.28%); assay type: functional
Bel-7402 [6] = assay: Cell cycle arrest in human Bel7402 cells assessed as accumulation at S phase at 0.25 uM after 72 hrs by propidium iodide staining-based flow cytometric method (reference value: 37.02%); assay type: functional
Bel-7402 [7] = assay: Cell cycle arrest in human Bel7402 cells assessed as accumulation at G1 phase at 0.5 uM after 72 hrs by propidium iodide staining-based flow cytometric method (reference value: 39.28%); assay type: functional
Bel-7402 [8] = assay: Induction of apoptosis in human Bel7402 cells assessed as cell shrinkage at 0.125 to 0.25 uM after 48 hrs by Hoechst 33258 staining based fluorescent microscopic method; assay type: functional
Method in brief: (§2)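 Bel-7402 cells were seeded and grown 24 h, treated at 0.125, 0.25 and 0.5 µM for 48 h, then harvested by mild trypsinization and washed in PBS. They were stained with Hoechst 33258 for 15 min at room temperature in the dark and examined by fluorescence microscopy with a DAPI filter. Untreated cells served as control.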

Bel-7402 [9] = assay: Induction of apoptosis in human Bel7402 cells assessed as reduction in number of adherent cells at 0.125 to 0.25 uM after 48 hrs by Hoechst 33258 staining based fluorescent microscopic method; assay type: functional, cell-based; method in brief: as §2
Bel-7402 [10] = assay: Induction of apoptosis in human Bel7402 cells assessed as nuclear fragmentation at 0.5 uM after 48 hrs by Hoechst 33258 staining based fluorescent microscopic method; assay type: functional, cell-based; method in brief: as §2
Bel-7402 [11] = assay: Induction of apoptosis in human Bel7402 cells after 72 hrs by Annexin V-FITC/propidium iodide staining based flow cytometry; assay type: functional, cell-based
Bel-7402 [12] = assay: Induction of apoptosis in human Bel7402 cells assessed as late apoptotic cells at 0.125 uM after 72 hrs by Annexin V-FITC/propidium iodide staining based flow cytometry (reference value: 2.82%); assay type: functional
Bel-7402 [13] = assay: Induction of apoptosis in human Bel7402 cells assessed as necrotic cells at 0.125 uM after 72 hrs by Annexin V-FITC/propidium iodide staining based flow cytometry (reference value: 13.05%); assay type: functional
Bel-7402 [14] = assay: Induction of apoptosis in human Bel7402 cells assessed as viable cells at 0.125 uM after 72 hrs by Annexin V-FITC/propidium iodide staining based flow cytometry (reference value: 82.48%); assay type: functional; settings: Bel-7402, 72 h, read-out: Activity
Bel-7402 [15] = assay: Induction of apoptosis in human Bel7402 cells assessed as early apoptotic cells at 0.25 uM after 72 hrs by Annexin V-FITC/propidium iodide staining based flow cytometry (reference value: 1.65%); assay type: functional
Bel-7402 [16] = assay: Induction of apoptosis in human Bel7402 cells assessed as late apoptotic cells at 0.25 uM after 72 hrs by Annexin V-FITC/propidium iodide staining based flow cytometry (reference value: 2.82%); assay type: functional
Bel-7402 [17] = assay: Induction of apoptosis in human Bel7402 cells assessed as viable cells at 0.25 uM after 72 hrs by Annexin V-FITC/propidium iodide staining based flow cytometry (reference value: 82.48%); assay type: functional; settings: Bel-7402, 72 h, read-out: Activity
Bel-7402 [18] = assay: Induction of apoptosis in human Bel7402 cells assessed as late apoptotic cells at 0.5 uM after 72 hrs by Annexin V-FITC/propidium iodide staining based flow cytometry (reference value: 2.82%); assay type: functional
Bel-7402 [19] = assay: Induction of apoptosis in human Bel7402 cells assessed as necrotic cells at 0.5 uM after 72 hrs by Annexin V-FITC/propidium iodide staining based flow cytometry (reference value: 13.05%); assay type: functional
Bel-7402 [20] = assay: Induction of mitochondrial membrane depolarization in human Bel7402 cells after 24 to 48 hrs by JC1 staining based flow cytometric analysis; assay type: functional, cell-based
Bel-7402 [21] = assay: Upregulation of Bax level in human Bel7402 cells after 72 hrs by Western blot analysis; assay type: functional, cell-based
Method in brief: (§3)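 Bel-7402 cells were treated for 72 h at the indicated concentrations (0.125–0.5 µM) and lysed. Lysates were cleared at 14,000 g for 10 min at 4 °C, and 25 µg protein per lane was run on 10% SDS-PAGE and transferred to nitrocellulose. Membranes were blocked in 5% milk, probed overnight at 4 °C with monoclonal antibodies, and detected by ECL. Densitometry was normalized to GAPDH.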

Bel-7402 [22] = assay: Upregulation of caspase-3 level in human Bel7402 cells at 0.125 to 0.5 uM after 72 hrs by Western blot analysis; assay type: functional, cell-based; method in brief: as §3
Bel-7402 [23] = assay: Upregulation of caspase-9 level in human Bel7402 cells at 0.125 to 0.5 uM after 72 hrs by Western blot analysis; assay type: functional, cell-based; method in brief: as §3
Bel-7402 [24] = assay: Induction of cyto-c accumulation in human Bel7402 cells cytosol at 0.125 to 0.5 uM after 72 hrs by Western blot analysis; assay type: functional, cell-based; method in brief: as §3
Bel-7402 [25] = assay: Upregulation of p53 level in human Bel7402 cells after 72 hrs by Western blot analysis; assay type: functional, cell-based; method in brief: as §3
Bel-7402 [26] = assay: Induction of mitochondrial membrane depolarization in human Bel7402 cells assessed as cells with mitochondrial membrane potential loss at 0.125 uM after 24 to 48 hrs by JC-1 staining based flow cytometric analysis (reference value: 6.17%); assay type: functional
Bel-7402 [27] = assay: Induction of mitochondrial membrane depolarization in human Bel7402 cells assessed as cell with intact mitochondrial membrane potential at 0.25 uM after 24 to 48 hrs by JC-1 staining based flow cytometric analysis (reference value: 98.83%); assay type: functional
Bel-7402 [28] = assay: Induction of mitochondrial membrane depolarization in human Bel7402 cells assessed as cells with mitochondrial membrane potential loss at 0.5 uM after 24 to 48 hrs by JC-1 staining based flow cytometric analysis (reference value: 6.17%); assay type: functional

With `C[C@H]1CCC/C=C/[C@@H]2C[C@H](O)C[C@H]2[C@H](OC(=O)c2ccc(N(CCCl)CCCl)cc2)/C=C/C(=O)O1` the IC50 (PC-3) was 9.37 µM, the IC50 (Bel-7402 [1]) was 0.25 µM and the IC50 (L02) was 9.74 µM. For the same compound, the Activity (Bel-7402 [2]) was 43.8%, the Activity (Bel-7402 [3]) was 19.92% and the Activity (Bel-7402 [4]) was 36.28%. The Activity (Bel-7402 [5]) was 54.26%, the Activity (Bel-7402 [6]) was 32.48% and the Activity (Bel-7402 [7]) was 58.17%. The Activity (Bel-7402 [8]) was “Active”, the Activity (Bel-7402 [9]) was “Active” and the Activity (Bel-7402 [10]) was “Active”. For the same compound, the Activity (Bel-7402 [11]) was “Dose-dependent effect”, the Activity (Bel-7402 [12]) was 5.47% and the Activity (Bel-7402 [13]) was 3.45%. The viability at 0.125 µM (Bel-7402 [14]) was 80.6%, the Activity (Bel-7402 [15]) was 22.69% and the Activity (Bel-7402 [16]) was 11.26%. It also gave a viability at 0.25 µM (Bel-7402 [17]) of 62.9%, an Activity (Bel-7402 [18]) of 18.48% and an Activity (Bel-7402 [19]) of 3.87%. The Activity (Bel-7402 [20]) was “Dose-dependent effect”, the Activity (Bel-7402 [21]) was “Dose-dependent effect” and the Activity (Bel-7402 [22]) was “Active”. For the same compound, the Activity (Bel-7402 [23]) was “Active”, the Activity (Bel-7402 [24]) was “Active” and the Activity (Bel-7402 [25]) was “Dose-dependent effect”. The Activity (Bel-7402 [26]) was 16.06%, the Activity (Bel-7402 [27]) was 70.4% and the Activity (Bel-7402 [28]) was 43.85%.
